Results from ChEMBL document CHEMBL1150328, “Acetic acid aldose reductase inhibitors bearing a five-membered heterocyclic core with potent topical activity in a visual impairment rat model” (J Med Chem, 2008).
Activity calls are given as the source filed them. No cut-off for these calls is given here.

Key:
[1] = (§1) Inhibition of ALR2 in Sprague-Dawley rat lens by spectrophotometry; format: tissue-based, Lens of camera-type eye
In short: (§2)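 Rat lens extract, ammonium sulfate fractionated and dialyzed. 30 °C, 0.1 M sodium phosphate pH 6.2 with 0.25 mL 10 mM D,L-glyceraldehyde and 0.25 mL 0.104 mM NADPH in 1 mL total. Preincubated 10 min without substrate, then read 5 min at 340 nm against a substrate-free blank. Screened at 10^-4 M, then 10^-5 to 10^-8 M. IC50 by linear regression of log-dose curve, ≥4 concentrations.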

[2] = Inhibition of ALR1 in Sprague-Dawley rat kidney by spectrophotometry; format: tissue-based
In short: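 Rat kidney enzyme from 3 vol 10 mM sodium phosphate pH 7.2 homogenate (0.25 M sucrose, EDTA, β-mercaptoethanol), 40-75% ammonium sulfate cut, dialyzed. 37 °C, 0.25 mL 20 mM sodium D-glucuronate, 0.25 mL 0.12 mM NADPH, 0.1 M phosphate pH 7.2, 1 mL total. NADPH oxidation followed at 340 nm against a substrate-free blank.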

Rattus norvegicus [3] = organism: Rattus norvegicus; assay: as §1; format: tissue-based; settings: Lens of camera-type eye; in short: as §2
Rattus norvegicus [4] = organism: Rattus norvegicus; assay: Inhibition of ALR2 in Sprague-Dawley rat lens at >100 uM by spectrophotometry; format: tissue-based; settings: Lens of camera-type eye; in short: as §2
Rattus norvegicus [5] = assay: Prevention of cataract development in severely galactosemic Sprague-Dawley Albino rat administered four timely daily as 3% eye-drop solution in precorneal region for 21 days; format: functional, organism-based
In short: (§3)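 Sprague-Dawley rats, 45-55 g, on 50% D-galactose chow, 15 per group. Both eyes dosed four times daily with 3% eye-drops or vehicle, starting one day before the diet switch. Lenses examined by slit-lamp after 1% atropine dilation at baseline and days 6, 8, 10, 14, 21. Graded stages 0-4, animals per stage counted, Mann-Whitney U-test.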

Rattus norvegicus [6] = assay: Prevention of cataract development in severely galactosemic Sprague-Dawley Albino rat assessed as lens opacification administered four timely daily as 3% eye-drop solution in precorneal region for 21 days by slit-lamp microscopy; format: functional, organism-based; settings: Lens of camera-type eye; in short: as §3
Rattus norvegicus [7] = assay: Prevention of cataract development in severely galactosemic Sprague-Dawley Albino rat assessed as lens opacification administered four timely daily as 3% eye-drop solution in precorneal region for 11 days by slit-lamp microscopy; format: functional, organism-based; settings: Lens of camera-type eye
Rattus norvegicus [8] = assay: Prevention of cataract development in severely galactosemic Sprague-Dawley Albino rat assessed as lens opacification administered four timely daily as 3% eye-drop solution in precorneal region for 12 days by slit-lamp microscopy; format: functional, organism-based; settings: Lens of camera-type eye
Rattus norvegicus [9] = assay: Prevention of cataract development in severely galactosemic Sprague-Dawley Albino rat assessed as lens opacification administered four timely daily as 3% eye-drop solution in precorneal region for 13 days by slit-lamp microscopy; format: functional, organism-based; settings: Lens of camera-type eye
Rattus norvegicus [10] = assay: Prevention of cataract development in severely galactosemic Sprague-Dawley Albino rat assessed as lens opacification administered four timely daily as 3% eye-drop solution in precorneal region for 14 days by slit-lamp microscopy; format: functional, organism-based; settings: Lens of camera-type eye; in short: as §3
Rattus norvegicus [11] = assay: Prevention of cataract development in severely galactosemic Sprague-Dawley Albino rat assessed as lens opacification administered four timely daily as 3% eye-drop solution in precorneal region for 15 days by slit-lamp microscopy; format: functional, organism-based; settings: Lens of camera-type eye
Rattus norvegicus [12] = assay: Prevention of cataract development in severely galactosemic Sprague-Dawley Albino rat assessed as lens opacification administered four timely daily as 3% eye-drop solution in precorneal region for 16 days by slit-lamp microscopy; format: functional, organism-based; settings: Lens of camera-type eye
Rattus norvegicus [13] = assay: Prevention of cataract development in severely galactosemic Sprague-Dawley Albino rat assessed as lens opacification administered four timely daily as 3% eye-drop solution in precorneal region for 17 days by slit-lamp microscopy; format: functional, organism-based; settings: Lens of camera-type eye
Rattus norvegicus [14] = assay: Prevention of cataract development in severely galactosemic Sprague-Dawley Albino rat assessed as lens opacification administered four timely daily as 3% eye-drop solution in precorneal region for 18 days by slit-lamp microscopy; format: functional, organism-based; settings: Lens of camera-type eye
Rattus norvegicus [15] = assay: Prevention of cataract development in severely galactosemic Sprague-Dawley Albino rat assessed as lens opacification administered four timely daily as 3% eye-drop solution in precorneal region for 19 days by slit-lamp microscopy; format: functional, organism-based; settings: Lens of camera-type eye
Rattus norvegicus [16] = assay: Prevention of cataract development in severely galactosemic Sprague-Dawley Albino rat assessed as lens opacification administered four timely daily as 3% eye-drop solution in precorneal region for 20 days by slit-lamp microscopy; format: functional, organism-based; settings: Lens of camera-type eye

Row | SMILES | IC50 [1] | IC50 [2] | also measured
1 | O=C(O)Cc1nc(-c2cccc([N+](=O)[O-])c2)no1 | 0.71 µM | > 10 µM | 
2 | Cc1ccc(-c2nc(CC(=O)O)co2)cc1 |  |  | Activity (Rattus norvegicus [3]): inactive; Activity (Rattus norvegicus [4]): Active
3 | O=C(O)Cc1nc(Cc2cccc([N+](=O)[O-])c2)no1 | 0.3 µM | > 10 µM | 
4 | O=C(O)Cc1nc(Cc2ccc(Br)cc2)no1 | 1.66 µM | > 10 µM | 
5 | COc1ccc(Cc2noc(CC(=O)O)n2)cc1 | 8.18 µM | > 10 µM | 
6 | O=C(O)Cc1nc(-c2ccc(Br)cc2F)no1 | 2 µM | > 10 µM | 
7 | O=C(O)Cc1nc(-c2ccc(C(F)(F)F)cc2)no1 | 1.08 µM | > 10 µM | 
8 | COc1ccc(-c2noc(CC(=O)O)n2)cc1 | 0.27 µM | > 10 µM | Activity (Rattus norvegicus [5]): Active; Activity (Rattus norvegicus [6]): Active; Activity (Rattus norvegicus [7]): Active; Activity (Rattus norvegicus [8]): Active; Activity (Rattus norvegicus [9]): Active; Activity (Rattus norvegicus [10]): Active; Activity (Rattus norvegicus [11]): Active; Activity (Rattus norvegicus [12]): Active; Activity (Rattus norvegicus [13]): Active; Activity (Rattus norvegicus [14]): Active
9 | O=C(O)Cc1nc(Cc2ccc(Br)cc2F)no1 | 0.36 µM | > 10 µM | 
10 | O=C(O)Cc1nc(Cc2ccccc2)no1 | 28.4 µM | > 10 µM | 
11 | O=C(O)Cc1nc(-c2ccc(Br)cc2)no1 | 0.69 µM | > 10 µM | 
12 | O=C(O)Cc1nc(-c2ccc(Cl)cc2)no1 | 3.95 µM | > 10 µM | 
13 | O=C(O)Cc1nc(-c2ccccc2)no1 | 3.33 µM | > 10 µM | 
14 | COc1ccc2c(C(=S)N(C)CC(=O)O)cccc2c1C(F)(F)F [TOLRESTAT] | 0.05 µM | > 10 µM | Activity (Rattus norvegicus [6]): Active; Activity (Rattus norvegicus [7]): Active; Activity (Rattus norvegicus [8]): Active; Activity (Rattus norvegicus [9]): Active; Activity (Rattus norvegicus [10]): Active; Activity (Rattus norvegicus [11]): Active; Activity (Rattus norvegicus [12]): Active; Activity (Rattus norvegicus [13]): Active; Activity (Rattus norvegicus [14]): Active; Activity (Rattus norvegicus [15]): Active; Activity (Rattus norvegicus [16]): Active
15 | O=C(O)Cc1nc(Cc2ccc(F)cc2)no1 | 21.7 µM | > 10 µM | 
16 | O=C(O)Cc1nc(Cc2ccc(C(F)(F)F)cc2)no1 | 6.3 µM | > 10 µM | 
17 | O=C(O)Cc1coc(-c2ccccc2)n1 |  |  | Activity (Rattus norvegicus [3]): inactive; Activity (Rattus norvegicus [4]): Active
18 | O=C(O)Cc1nc(Cc2ccc(Cl)cc2)no1 | 5.11 µM | > 10 µM | 
19 | O=C(O)Cc1coc(-c2ccc(F)cc2)n1 |  |  | Activity (Rattus norvegicus [3]): inactive; Activity (Rattus norvegicus [4]): Active
20 | Cc1ccc(-c2noc(CC(=O)O)n2)cc1 | 2.5 µM | > 10 µM | 
21 | Cc1ccc(Cc2noc(CC(=O)O)n2)cc1 | 5.29 µM | > 10 µM | 
22 | O=C(O)Cc1nc(-c2ccc(F)cc2)no1 | 8.43 µM | > 10 µM | 
23 | COc1ccc(-c2nc(CC(=O)O)co2)cc1 | 54.8 µM |  | 
